“And” between values parts separate entries of the source, which are not always exact repeats. Equal values may be shown once.
System: HEK-293T
Assay: Multiplex assay against HEK293T
Type: toxicity, cell-based
Conditions: human
Procedure, shortened: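 Tubulin, mitochondrial-mass and membrane-permeability phenotypes are per cents of healthy-nucleus cells. Cells were gated by CellPathfinder machine learning into Hoechst high-intensity objects or normal cells, normal cells into healthy, pyknosed or fragmented nuclei, and pyknosed cells into mitotic or apoptotic. Before that, live cells stained at seeding with Hoechst33342, BioTracker Green Microtubule Cytoskeleton Dye, MitoTracker Red and Annexin V Alexa Fluor 680 were imaged on a CQ1 microscope at 37°C and 5% CO2 after compound addition.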

[1] = 12 h, 1 µM, compound concentration 1 uM
[2] = 12 h, 10 µM, compound concentration 10 uM
[3] = 24 h, 1 µM, compound concentration 1 uM
[4] = 24 h, 10 µM, compound concentration 10 uM
[5] = 48 h, 1 µM, compound concentration 1 uM
[6] = 48 h, 10 µM, compound concentration 10 uM

Q: Which results are given for `CCOC(=O)c1cnn(-c2ccc(NC(=O)C(Cl)=C(Cl)Cl)cc2)c1C(F)(F)F`?
A: Population Apoptotic (%) [1]: 11.04% and 11.54%; Population Fragmented Nuclei (%) [1]: 2.46% and 4.48%; Population Hoechst High Intensity Objects (%) [1]: 0.27% and 0%; Population Membrane Permeable-Phenotype (%) [1]: 0.49% and 0%; Population Mitochondria Different-Phenotype (%) [1]: 37.44% and 16.67%; Population Mitotic Cells (%) [1]: 88.96% and 88.46%; Population Normal (%) [1]: 99.73% and 100%; Population Pyknosed Nuclei (%) [1]: 42.08% and 77.61%; Total Cell Count [1]: 367 and 134; Population Apoptotic (%) [2]: 29.28% and 34.92%; Population Fragmented Nuclei (%) [2]: 10.14% and 2.8%; Population Healthy Nuclei (%) [2]: 26.57% and 9.09%; Population Hoechst High Intensity Objects (%) [2]: 0.35% and 0%; Population Membrane Permeable-Phenotype (%) [2]: 1.32% and 0%; Population Mitochondria Different-Phenotype (%) [2]: 18.42% and 46.15%; Population Mitotic Cells (%) [2]: 70.72% and 65.08%; Population Normal (%) [2]: 99.65% and 100%; Population Pyknosed Nuclei (%) [2]: 63.29% and 88.11%; Total Cell Count [2]: 287 and 143; Population Apoptotic (%) [3]: 14.69% and 14.29%; Population Fragmented Nuclei (%) [3]: 1.44% and 6.88%; Population Healthy Nuclei (%) [3]: 72.84% and 31.87%; Population Hoechst High Intensity Objects (%) [3]: 0.18% and 0%; Population Membrane Permeable-Phenotype (%) [3]: 2.47% and 1.96%; Population Mitochondria Different-Phenotype (%) [3]: 18.02% and 7.84%; Population Mitotic Cells (%) [3]: 85.31% and 85.71%; Population Normal (%) [3]: 99.82% and 100%; Population Pyknosed Nuclei (%) [3]: 25.72% and 61.25%; Population Apoptotic (%) [4]: 63.22% and 90.58%; Population Fragmented Nuclei (%) [4]: 11.84% and 6.41%; Population Healthy Nuclei (%) [4]: 12.77% and 5.13%; Population Hoechst High Intensity Objects (%) [4]: 3.6% and 0%; Population Membrane Permeable-Phenotype (%) [4]: 0%; Population Mitochondria Different-Phenotype (%) [4]: 29.27% and 37.5%; Population Normal (%) [4]: 96.4% and 100%; Population Pyknosed Nuclei (%) [4]: 75.39% and 88.46%; Population Tubulin-Different-Phenotype (%) [4]: 29.27% and 37.5%; Total Cell Count [4]: 333 and 156; Population Fragmented Nuclei (%) [5]: 2.62% and 2.05%; Population Healthy Nuclei (%) [5]: 85.68% and 49.74%; Population Hoechst High Intensity Objects (%) [5]: 0.22% and 0%; Population Membrane Permeable-Phenotype (%) [5]: 5.07% and 1.03%; Population Mitochondria Different-Phenotype (%) [5]: 16.62% and 27.84%; Population Mitotic Cells (%) [5]: 94.87% and 81.91%; Population Normal (%) [5]: 99.78% and 100%; Population Apoptotic (%) [6]: 53.58% and 95.86%; Population Fragmented Nuclei (%) [6]: 14.99% and 9.58%; Population Healthy Nuclei (%) [6]: 8.65% and 3.59%; Population Hoechst High Intensity Objects (%) [6]: 1.42% and 0.6%; Population Membrane Permeable-Phenotype (%) [6]: 0%; Population Mitochondria Different-Phenotype (%) [6]: 43.33% and 100%; Population Normal (%) [6]: 98.58% and 99.4%; Population Pyknosed Nuclei (%) [6]: 76.37% and 86.83%; Population Tubulin-Different-Phenotype (%) [6]: 23.33% and 66.67%; Total Cell Count [6]: 352 and 168

Q: What does the source list for `Cc1cc(C)cc(C(=O)NOCCCCCC(=O)NO)c1`?
A: Population Apoptotic (%) [1]: 7.89% and 11.48%; Population Fragmented Nuclei (%) [1]: 1.15% and 1.27%; Population Healthy Nuclei (%) [1]: 55.3% and 21.02%; Population Hoechst High Intensity Objects (%) [1]: 0% and 0.63%; Population Membrane Permeable-Phenotype (%) [1]: 0% and 9.09%; Population Mitochondria Different-Phenotype (%) [1]: 25.91% and 12.12%; Population Mitotic Cells (%) [1]: 92.11% and 88.52%; Population Normal (%) [1]: 100% and 99.37%; Population Pyknosed Nuclei (%) [1]: 43.55% and 77.71%; Population Tubulin-Different-Phenotype (%) [1]: 7.25% and 18.18%; Total Cell Count [1]: 349 and 158; Population Apoptotic (%) [2]: 9.87% and 7.69%; Population Fragmented Nuclei (%) [2]: 3.28% and 1.65%; Population Healthy Nuclei (%) [2]: 51.34% and 26.92%; Population Hoechst High Intensity Objects (%) [2]: 0.3% and 0%; Population Membrane Permeable-Phenotype (%) [2]: 1.16% and 0%; Population Mitochondria Different-Phenotype (%) [2]: 29.65% and 12.24%; Population Mitotic Cells (%) [2]: 90.13% and 92.31%; Population Normal (%) [2]: 99.7% and 100%; Population Pyknosed Nuclei (%) [2]: 45.37% and 71.43%; Total Cell Count [2]: 336 and 182; Population Apoptotic (%) [3]: 32.32% and 20.49%; Population Fragmented Nuclei (%) [3]: 0.99% and 2.29%; Population Healthy Nuclei (%) [3]: 74.57% and 28%; Population Hoechst High Intensity Objects (%) [3]: 0.25% and 0.57%; Population Membrane Permeable-Phenotype (%) [3]: 1.66% and 0%; Population Mitochondria Different-Phenotype (%) [3]: 25.5% and 16.33%; Population Mitotic Cells (%) [3]: 67.68% and 79.51%; Population Normal (%) [3]: 99.75% and 99.43%; Population Pyknosed Nuclei (%) [3]: 24.44% and 69.71%; Population Tubulin-Different-Phenotype (%) [3]: 17.88% and 30.61%; Total Cell Count [3]: 406 and 176; Population Apoptotic (%) [4]: 24.32% and 10.53%; Population Fragmented Nuclei (%) [4]: 3.75% and 3.33%; Population Healthy Nuclei (%) [4]: 73.12% and 33.33%; Population Hoechst High Intensity Objects (%) [4]: 0%; Population Membrane Permeable-Phenotype (%) [4]: 0% and 1.67%; Population Mitotic Cells (%) [4]: 75.68% and 89.47%; Population Normal (%) [4]: 100%; Population Pyknosed Nuclei (%) [4]: 23.12% and 63.33%; Population Tubulin-Different-Phenotype (%) [4]: 4.27% and 1.67%; Total Cell Count [4]: 320 and 180; Population Apoptotic (%) [5]: 23.33% and 32.22%; Population Fragmented Nuclei (%) [5]: 5.26% and 1.12%; Population Healthy Nuclei (%) [5]: 76.52% and 48.6%; Population Hoechst High Intensity Objects (%) [5]: 1% and 0%; Population Membrane Permeable-Phenotype (%) [5]: 1.59% and 2.3%; Population Mitochondria Different-Phenotype (%) [5]: 50.26% and 32.18%; Population Mitotic Cells (%) [5]: 76.67% and 67.78%; Population Normal (%) [5]: 99% and 100%; Population Pyknosed Nuclei (%) [5]: 18.22% and 50.28%; Total Cell Count [5]: 499 and 179; Population Apoptotic (%) [6]: 30.43% and 28%; Population Fragmented Nuclei (%) [6]: 3.91% and 6.29%; Population Healthy Nuclei (%) [6]: 63.35% and 36.57%; Population Hoechst High Intensity Objects (%) [6]: 0.35% and 0.57%; Population Membrane Permeable-Phenotype (%) [6]: 3.37% and 0%; Population Mitotic Cells (%) [6]: 69.57% and 72%; Population Normal (%) [6]: 99.65% and 99.43%; Population Pyknosed Nuclei (%) [6]: 32.74% and 57.14%; Population Tubulin-Different-Phenotype (%) [6]: 7.87% and 17.19%; Total Cell Count [6]: 282 and 176
